Source: ChEMBL document CHEMBL3797163, “Tryptic Stability of Synthetic Bactenecin Derivatives Is Determined by the Side Chain Length of Cationic Residues and the Peptide Conformation” (J Med Chem, 2016)
≈ marks a conversion by molar mass, not a printed value. Square brackets hold non-standard residues; d marks the D form. Peptide text beside a SMILES is read from it. hArg = N=C(N)NCCCC[C@H](N)C(=O)O; Orn = NCCC[C@H](N)C(=O)O; Dab = NCC[C@H](N)C(=O)O

What was measured:
[1] = Stability of compound assessed as bovine trypsin mediated degradation at 2 to 5 mM after 2 hrs by HPLC/MS analysis; type: ADME, Bos taurus; settings: cattle, isolated protein, 5000 µM
Summary of the method: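 Bovine pancreatic trypsin (salt-free) was freshly dissolved at 1 mg per 50 mL in 0.1 M NH4HCO3, pH 8.2, and added to peptide, which was diluted from 2˗5 mM stocks to a final 60 µM. Reactions were shaken at 37 °C and sampled at 2 h and 24 h. Aliquots were quenched with acetic acid/TFA and analysed by RP-HPLC (C18, 220 nm) and direct-injection ESI-MS. No-enzyme samples served as controls.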

Escherichia coli = test: Antimicrobial activity against Escherichia coli O157:H7 incubated overnight by microdilution method; type: functional
Summary of the method: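 Broth microdilution in Mueller-Hinton broth. Peptides were serially diluted twofold in water at 2× final concentration and mixed 1:1 with bacteria in 2× MHB, giving a final inoculum of 2-7 × 10^5 CFU/mL. Plates were incubated overnight at 37 °C. MIC was read as the lowest concentration with no visible growth.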

Staphylococcus aureus = test: Antimicrobial activity against Staphylococcus aureus C622 incubated overnight by microdilution method; type: functional
Summary of the method: (§1)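 Broth microdilution in Mueller-Hinton broth. Peptides were serially diluted 2-fold in water at twice the final concentration, then mixed 1:1 with bacteria in 2× MHB to a final 2˗7 × 10^5 CFU/mL. Plates were incubated overnight at 37 °C. MIC was taken as the lowest concentration showing no growth.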

Bacillus subtilis = test: Antimicrobial activity against Bacillus subtilis C626 incubated overnight by microdilution method; type: functional; summary of the method: as §1
Acinetobacter baumannii = test: Antimicrobial activity against Acinetobacter baumannii ATCC 17978 incubated overnight by microdilution method; type: functional; summary of the method: as §1

SMILES | Stability [1] | MIC (Escherichia coli) | MIC (Staphylococcus aureus) | MIC (Bacillus subtilis) | MIC (Acinetobacter baumannii)
CC[C@@H](C)[C@@H](NC(=O)[C@@H](CCCNC(=N)N)NC(=O)[C@H](N)Cc1c[nH]c2ccccc12)C(=O)N[C@H](Cc1c[nH]c2ccccc12)C(=O)N[C@H](CCCCN)C(=O)N[C@H](Cc1c[nH]c2ccccc12)C(=O)N[C@H](Cc1c[nH]c2ccccc12)C(=O)N[C@H](CCCNC(=N)N)C(=O)N[C@H](CCCCN)C(N)=O | Stable | – | – | – | –
CC[C@@H](C)[C@@H](NC(=O)[C@@H](Cc1c[nH]c2ccccc12)NC(=O)[C@@H](CCCCN)NC(=O)[C@@H](Cc1c[nH]c2ccccc12)NC(=O)[C@@H](Cc1c[nH]c2ccccc12)NC(=O)[C@@H](CCCNC(=N)N)NC(=O)[C@H](N)CCCCN)C(=O)N[C@H](CCCNC(=N)N)C(=O)N[C@H](Cc1c[nH]c2ccccc12)C(N)=O | Stable | – | – | – | –
CC[C@H](C)[C@H](NC(=O)[C@H](Cc1c[nH]c2ccccc12)NC(=O)[C@H](CCCN)NC(=O)[C@H](Cc1c[nH]c2ccccc12)NC(=O)[C@H](Cc1c[nH]c2ccccc12)NC(=O)[C@H](CCCCNC(=N)N)NC(=O)[C@@H](N)CCCN)C(=O)N[C@@H](CCCCNC(=N)N)C(=O)N[C@@H](Cc1c[nH]c2ccccc12)C(N)=O (H-[Orn][hArg]WW[Orn]WI[hArg]W-NH2) | Unstable | 1.25 µM (≈ 1.8 µg/mL) | 5 µM (≈ 7.22 µg/mL) | 20 µM (≈ 28.9 µg/mL) | 5 µM (≈ 7.22 µg/mL)
CC[C@H](C)[C@H](NC(=O)[C@H](Cc1c[nH]c2ccccc12)NC(=O)[C@H](CCN)NC(=O)[C@H](Cc1c[nH]c2ccccc12)NC(=O)[C@H](Cc1c[nH]c2ccccc12)NC(=O)[C@H](CCCCNC(=N)N)NC(=O)[C@@H](N)CCN)C(=O)N[C@@H](CCCCNC(=N)N)C(=O)N[C@@H](Cc1c[nH]c2ccccc12)C(N)=O (H-[Dab][hArg]WW[Dab]WI[hArg]W-NH2) | Unstable | 1.25 µM (≈ 1.77 µg/mL) | 5 µM (≈ 7.08 µg/mL) | 20 µM (≈ 28.3 µg/mL) | 5 µM (≈ 7.08 µg/mL)
N=C(N)NCCCC[C@H](NC(=O)[C@H](CCCCNC(=N)N)NC(=O)[C@H](Cc1c[nH]c2ccccc12)NC(=O)[C@@H](Cc1c[nH]c2ccccc12)NC(=O)[C@@H](CCN)NC(=O)[C@@H](Cc1c[nH]c2ccccc12)NC(=O)[C@H](Cc1c[nH]c2ccccc12)NC(=O)[C@@H](CCCCNC(=N)N)NC(=O)[C@@H](N)CCN)C(N)=O | Unstable | 2.5 µM (≈ 3.68 µg/mL) | 5 µM (≈ 7.36 µg/mL) | 40 µM (≈ 58.9 µg/mL) | 40 µM (≈ 58.9 µg/mL)
CC[C@H](C)[C@H](NC(=O)[C@H](Cc1c[nH]c2ccccc12)NC(=O)[C@H](CCCCNC(=N)N)NC(=O)[C@H](Cc1c[nH]c2ccccc12)NC(=O)[C@H](Cc1c[nH]c2ccccc12)NC(=O)[C@H](CCCCNC(=N)N)NC(=O)[C@@H](N)CCCCNC(=N)N)C(=O)N[C@@H](CCCCNC(=N)N)C(=O)N[C@@H](Cc1c[nH]c2ccccc12)C(N)=O (H-[hArg][hArg]WW[hArg]WI[hArg]W-NH2) | Unstable | 2.5 µM (≈ 3.89 µg/mL) | 2.5 µM (≈ 3.89 µg/mL) | 5 µM (≈ 7.78 µg/mL) | 5 µM (≈ 7.78 µg/mL)
NCCC[C@H](NC(=O)[C@H](CCCN)NC(=O)[C@H](Cc1c[nH]c2ccccc12)NC(=O)[C@H](Cc1c[nH]c2ccccc12)NC(=O)[C@H](CCCN)NC(=O)[C@H](Cc1c[nH]c2ccccc12)NC(=O)[C@H](Cc1c[nH]c2ccccc12)NC(=O)[C@H](CCCN)NC(=O)[C@@H](N)CCCN)C(N)=O (H-[Orn][Orn]WW[Orn]WW[Orn][Orn]-NH2) | Unstable | 2.5 µM (≈ 3.33 µg/mL) | 20 µM (≈ 26.7 µg/mL) | 40 µM (≈ 53.3 µg/mL) | > 80 µM
NCC[C@H](NC(=O)[C@H](CCN)NC(=O)[C@H](Cc1c[nH]c2ccccc12)NC(=O)[C@H](Cc1c[nH]c2ccccc12)NC(=O)[C@H](CCN)NC(=O)[C@H](Cc1c[nH]c2ccccc12)NC(=O)[C@H](Cc1c[nH]c2ccccc12)NC(=O)[C@H](CCN)NC(=O)[C@@H](N)CCN)C(N)=O (H-[Dab][Dab]WW[Dab]WW[Dab][Dab]-NH2) | Stable | 2.5 µM (≈ 3.16 µg/mL) | 5 µM (≈ 6.31 µg/mL) | 20 µM (≈ 25.2 µg/mL) | 80 µM (≈ 101 µg/mL)
N=C(N)NCCC[C@@H](N)C(=O)N[C@H](CCCNC(=N)N)C(=O)N[C@H](Cc1c[nH]c2ccccc12)C(=O)N[C@H](Cc1c[nH]c2ccccc12)C(=O)N[C@H](CCCCN)C(=O)N[C@H](Cc1c[nH]c2ccccc12)C(=O)N[C@H](Cc1c[nH]c2ccccc12)C(=O)N[C@H](CCCNC(=N)N)C(=O)N[C@H](CCCCN)C(N)=O | Stable | 1.25 µM (≈ 1.86 µg/mL) | 5 µM (≈ 7.43 µg/mL) | 20 µM (≈ 29.7 µg/mL) | –
CC[C@H](C)[C@H](NC(=O)[C@H](Cc1c[nH]c2ccccc12)NC(=O)[C@H](CCCNC(=N)N)NC(=O)[C@H](Cc1c[nH]c2ccccc12)NC(=O)[C@H](Cc1c[nH]c2ccccc12)NC(=O)[C@H](CCCCN)NC(=O)[C@@H](N)CCCNC(=N)N)C(=O)N[C@@H](CCCCN)C(=O)N[C@@H](Cc1c[nH]c2ccccc12)C(N)=O (H-RKWWRWIKW-NH2) | Unstable | 1.25 µM (≈ 1.8 µg/mL) | 2.5 µM (≈ 3.61 µg/mL) | 20 µM (≈ 28.9 µg/mL) | 5 µM (≈ 7.22 µg/mL)
CN[C@@H](CC(C)C)C(=O)N[C@H]1C(=O)N[C@@H](CC(N)=O)C(=O)N[C@H]2C(=O)N[C@H]3C(=O)N[C@H](C(=O)N[C@@H](C(=O)O)c4cc(O)cc(O)c4-c4cc3ccc4O)[C@H](O)c3ccc(c(Cl)c3)Oc3cc2cc(c3O[C@H]2O[C@@H](CO)[C@H](O)[C@@H](O)[C@@H]2O[C@@H]2C[C@@](C)(N)[C@@H](O)[C@@H](C)O2)Oc2ccc(cc2Cl)[C@H]1O | – | > 32 µM | 1 µM (≈ 1.45 µg/mL) | 1 µM (≈ 1.45 µg/mL) | > 32 µM
N=C(N)NCCC[C@H](NC(=O)[C@H](Cc1c[nH]c2ccccc12)NC(=O)[C@H](Cc1c[nH]c2ccccc12)NC(=O)[C@H](CCCCN)NC(=O)[C@@H](N)CCCNC(=N)N)C(=O)N[C@@H](Cc1c[nH]c2ccccc12)C(=O)N[C@@H](Cc1c[nH]c2ccccc12)C(=O)N[C@@H](CCCCN)C(=O)N[C@@H](CCCCN)C(N)=O (H-RKWWRWWKK-NH2) | Unstable | 2.5 µM (≈ 3.65 µg/mL) | 10 µM (≈ 14.6 µg/mL) | > 40 µM | > 40 µM
CC[C@H](C)[C@H](NC(=O)[C@H](Cc1c[nH]c2ccccc12)NC(=O)[C@H](CCCN)NC(=O)[C@H](Cc1c[nH]c2ccccc12)NC(=O)[C@H](Cc1c[nH]c2ccccc12)NC(=O)[C@H](CCCN)NC(=O)[C@@H](N)CCCN)C(=O)N[C@@H](CCCN)C(=O)N[C@@H](Cc1c[nH]c2ccccc12)C(N)=O (H-[Orn][Orn]WW[Orn]WI[Orn]W-NH2) | Unstable | 1.25 µM (≈ 1.66 µg/mL) | 5 µM (≈ 6.66 µg/mL) | 10 µM (≈ 13.3 µg/mL) | 10 µM (≈ 13.3 µg/mL)
N=C(N)NCCCC[C@H](NC(=O)[C@H](CCCCNC(=N)N)NC(=O)[C@H](Cc1c[nH]c2ccccc12)NC(=O)[C@@H](Cc1c[nH]c2ccccc12)NC(=O)[C@@H](CCCN)NC(=O)[C@@H](Cc1c[nH]c2ccccc12)NC(=O)[C@H](Cc1c[nH]c2ccccc12)NC(=O)[C@H](CCCCNC(=N)N)NC(=O)[C@H](N)CCCN)C(N)=O | Unstable | 2.5 µM (≈ 3.75 µg/mL) | 5 µM (≈ 7.5 µg/mL) | 40 µM (≈ 60 µg/mL) | 40 µM (≈ 60 µg/mL)
CC[C@H](C)[C@H](NC(=O)[C@H](Cc1c[nH]c2ccccc12)NC(=O)[C@H](CCCCN)NC(=O)[C@H](Cc1c[nH]c2ccccc12)NC(=O)[C@H](Cc1c[nH]c2ccccc12)NC(=O)[C@H](CCCNC(=N)N)NC(=O)[C@@H](N)CCCCN)C(=O)N[C@@H](CCCNC(=N)N)C(=O)N[C@@H](Cc1c[nH]c2ccccc12)C(N)=O | Unstable | 1.25 µM (≈ 1.8 µg/mL) | 5 µM (≈ 7.22 µg/mL) | 20 µM (≈ 28.9 µg/mL) | 5 µM (≈ 7.22 µg/mL)
N=C(N)NCCCC[C@H](NC(=O)[C@@H](CCCCNC(=N)N)NC(=O)[C@H](Cc1c[nH]c2ccccc12)NC(=O)[C@H](Cc1c[nH]c2ccccc12)NC(=O)[C@H](CCCCNC(=N)N)NC(=O)[C@H](Cc1c[nH]c2ccccc12)NC(=O)[C@@H](Cc1c[nH]c2ccccc12)NC(=O)[C@@H](CCCCNC(=N)N)NC(=O)[C@@H](N)CCCCNC(=N)N)C(N)=O | Unstable | 2.5 µM (≈ 4.03 µg/mL) | 2.5 µM (≈ 4.03 µg/mL) | 10 µM (≈ 16.1 µg/mL) | 20 µM (≈ 32.3 µg/mL)
CC[C@H](C)[C@H](NC(=O)[C@H](Cc1c[nH]c2ccccc12)NC(=O)[C@H](CCN)NC(=O)[C@H](Cc1c[nH]c2ccccc12)NC(=O)[C@H](Cc1c[nH]c2ccccc12)NC(=O)[C@H](CCN)NC(=O)[C@@H](N)CCN)C(=O)N[C@@H](CCN)C(=O)N[C@@H](Cc1c[nH]c2ccccc12)C(N)=O (H-[Dab][Dab]WW[Dab]WI[Dab]W-NH2) | Unstable | 2.5 µM (≈ 3.19 µg/mL) | 2.5 µM (≈ 3.19 µg/mL) | 10 µM (≈ 12.8 µg/mL) | 5 µM (≈ 6.38 µg/mL)
N=C(N)NCCC[C@H](NC(=O)[C@H](CCCNC(=N)N)NC(=O)[C@H](Cc1c[nH]c2ccccc12)NC(=O)[C@H](Cc1c[nH]c2ccccc12)NC(=O)[C@H](CCCCN)NC(=O)[C@H](Cc1c[nH]c2ccccc12)NC(=O)[C@H](Cc1c[nH]c2ccccc12)NC(=O)[C@H](CCCNC(=N)N)NC(=O)[C@@H](N)CCCCN)C(N)=O | Unstable | 2.5 µM (≈ 3.72 µg/mL) | 5 µM (≈ 7.43 µg/mL) | 40 µM (≈ 59.5 µg/mL) | 40 µM (≈ 59.5 µg/mL)
N=C(N)NCCC[C@@H](NC(=O)[C@@H](CCCNC(=N)N)NC(=O)[C@@H](Cc1c[nH]c2ccccc12)NC(=O)[C@@H](Cc1c[nH]c2ccccc12)NC(=O)[C@@H](CCCCN)NC(=O)[C@@H](Cc1c[nH]c2ccccc12)NC(=O)[C@@H](Cc1c[nH]c2ccccc12)NC(=O)[C@@H](CCCNC(=N)N)NC(=O)[C@H](N)CCCCN)C(N)=O | Stable | 1.25 µM (≈ 1.86 µg/mL) | 5 µM (≈ 7.43 µg/mL) | 20 µM (≈ 29.7 µg/mL) | 20 µM (≈ 29.7 µg/mL)
